What was measured:
[1] = biological target: human serum albumin (HSA) (Homo sapiens, UniProt P02768); format: physicochemical; settings: albumin-bound; fit of variable temperature NMRD; (SD)
How it was run: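 Samples were 0.1 mM Gd complex with 0.67 mM HSA (4.5% w/v) in pH 7.4 HEPES-buffered saline, Gd by ICP-MS. 1H NMRD profiles were recorded on a field-cycling relaxometer at 5, 15, 25 and 35 °C over 0.01–50 MHz (0.0002–1.2 T), with 22 points per curve. Variable-temperature profiles were fitted using a Lipari-Szabo treatment.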

[2] = commercial extracellular fluid agent, on the order of; ref not given; cited from earlier work

human serum albumin (HSA), sequence (P02768 25-609): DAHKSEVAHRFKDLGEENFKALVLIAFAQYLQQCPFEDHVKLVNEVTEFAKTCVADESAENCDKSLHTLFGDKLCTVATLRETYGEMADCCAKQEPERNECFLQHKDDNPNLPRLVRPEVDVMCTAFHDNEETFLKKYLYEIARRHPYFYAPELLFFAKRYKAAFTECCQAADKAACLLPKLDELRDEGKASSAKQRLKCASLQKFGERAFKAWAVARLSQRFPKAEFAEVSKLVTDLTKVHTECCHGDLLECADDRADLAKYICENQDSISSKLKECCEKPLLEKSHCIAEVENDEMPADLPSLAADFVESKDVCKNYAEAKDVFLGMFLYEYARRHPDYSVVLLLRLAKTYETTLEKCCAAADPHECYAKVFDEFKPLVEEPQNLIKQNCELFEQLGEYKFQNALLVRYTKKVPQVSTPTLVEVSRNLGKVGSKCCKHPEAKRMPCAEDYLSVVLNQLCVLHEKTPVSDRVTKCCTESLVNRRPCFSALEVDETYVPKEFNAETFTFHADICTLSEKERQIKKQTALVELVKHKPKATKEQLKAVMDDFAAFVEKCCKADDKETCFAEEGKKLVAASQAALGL

F^2 (Lipari-Szabo order parameter) [1] | ΔH^‡ (activation energy for water exchange) [1] | Δ^2 (transient zero field splitting parameter) [1] | τv (correlation time of transient ZFS modulation) [1] | Compound | relaxivity r1 [2] [mM⁻¹ s⁻¹]
0.46 (0.01) | 42.3 (4.2) kJ/mol | 3.39 (0.12) 10^18 s^-2 | 22 (3) ps | Gd1b | 
 |  |  |  | O=C([O-])CN(CCN(CC(=O)[O-])CC(=O)O)CCN(CC(=O)[O-])CC(=O)O.[Gd+3] [Gd-DTPA] | ~4

Source: PMC3021469 (Investigative radiology, 2010)
